Measurements collected from several papers.
Each line is one published result; the experiments were not run side by side.
TNIK: TRAF2 and NCK-interacting protein kinase (TNIK, Homo sapiens, UniProt Q9UKE5)
CASP9: Caspase-9 (CASP9, Homo sapiens, UniProt P55211)
USP7: Ubiquitin carboxyl-terminal hydrolase 7 (USP7, Homo sapiens, UniProt Q93009)
MMP1: Interstitial collagenase (MMP1, Homo sapiens, UniProt P03956)
SLC5A7: High affinity choline transporter 1 (SLC5A7, Homo sapiens, UniProt Q9GZV3)

| Compound | target | test | setting | inhibition [%] |
| --- | --- | --- | --- | --- |
| C#Cc1n[nH]c2c(-c3cn([C@@H](C)c4ccccc4)c(=O)[nH]c3=O)cc(F)cc12 | TNIK | enzyme activity, inhibitor | 0.1 µM | -0.3 |
| CCOC(=O)c1ccc(OC(=O)CCCCCNC(=N)N)cc1 | CASP9 | enzyme activity, inhibitor | 10 µM | 7 |
| Cn1cc(-c2cc(F)cc(N3CCn4c(cc5c4CCCC5)C3=O)c2CO)cc(Nc2ccc(N3CCN(C4COC4)CC3)cn2)c1=O | Eukaryotic elongation factor 2 kinase (EEF2K, Homo sapiens, UniProt O00418) | enzyme activity, inhibitor | 0.1 µM | 4 |
| COCc1c(-c2cc3cc(C)cc(OC)c3s2)c2c(N)ncnn2c1CN1CCNC(=O)C1 | Calcium-dependent protein kinase 1 (CDPK1, Plasmodium falciparum, UniProt P62344) | cell-free assay, competition with immobilised ligand | 1 µM | 93.3 |
| CN(C)C(=O)COC(=O)Cc1ccc(OC(=O)c2ccc(NC(=N)N)cc2)cc1 | USP7 | enzyme activity, inhibitor | 10 µM | 0 |
| Cn1cc(-c2cccc(N3CCc4c(sc5c4CC(C)(C)C5)C3=O)c2CO)cc(Nc2ccncn2)c1=O | Hepatocyte growth factor receptor (MET, Homo sapiens, UniProt P08581) | enzyme activity, inhibitor | 1 µM | 9 |
| COc1ccc(S(=O)(=O)N(CC(=O)NO)CC(C)C)cc1 | MMP1 | enzyme activity, inhibitor | 1 µM | 26 |
| O=C(Nc1cccnn1)N1CCN([C@@H]2CCOc3cc(C(F)(F)F)ccc32)CC1 | CASP9 | cell-free assay | 20 µM | -4 |
| N=C(N)c1ccc2cc(OC(=O)c3ccc(N=C(N)N)cc3)ccc2c1 | USP7 | enzyme activity, inhibitor | 10 µM | 0 |
| COc1ccc(S(=O)(=O)N2CCCCC2)cc1C | Corticotropin-releasing factor receptor 1 (CRHR1, Homo sapiens, UniProt P34998) | ligand displacement, radioligand | 10 µM | < 30 |
| Cc1ncc(C)n2nc(/C=C/c3nc(N4CCCC4)cc(N4CCOCC4)n3)nc12 | SLC5A7 | ligand displacement | 10 µM | 14 |
| C#Cc1n[nH]c2c(-c3cn([C@@H](C)c4ccccn4)c(=O)[nH]c3=O)cc(F)cc12 | TGF-beta receptor type-1 (TGFBR1, Homo sapiens, UniProt P36897) | enzyme activity, inhibitor | 0.1 µM | 1.5 |
| CN(CCN1CCC(OC(=O)Nc2ccccc2-c2ccccc2)CC1)C(=O)c1ccc(CN2CCC(C(N)=O)CC2)cc1 | SLC5A7 | ligand displacement, radioligand | 1 µM | -6 |
| COC(=O)CC[C@H](NC(=O)[C@H](CC(C)C)NC(=O)OCc1ccccc1)C(=O)N[C@@H](Cc1cnc[nH]1)C(=O)N[C@@H](CC(=O)OC)C(=O)CF | CASP9 | enzyme activity, inhibitor | 10 µM | 86 |
| COc1cc(Nc2ncc(F)c(Nc3ccc4c(n3)NC(=O)C(C)(C)O4)n2)cc(OC)c1OC | TNIK | binding | 10 µM | 56 |
| c1ccc(C(NCCNC(c2ccccc2)c2ccccc2)c2ccccc2)cc1 | MMP1 | enzyme activity, inhibitor | 10 µM | -10 |
